Measurements as given in ChEMBL document CHEMBL4321878, “Stereoselective Activity of 1-Propargyl-4-styrylpiperidine-like Analogues That Can Discriminate between Monoamine Oxidase Isoforms A and B” (J Med Chem, 2020).
Calls of active or inactive are those of the source. No cut-off for these calls is given here.

Tests used:
[1] = Apparent permeability across absorptive direction in Sprague-Dawley rat ileum at 50 uM measured after 20 mins LC-MS/MS analysis; assay type: ADME, tissue-based
[2] = target: T1, Amine oxidase [flavin-containing] A (Homo sapiens, UniProt P21397); conditions: 20 min
T1 sequence (P21397 whole entry): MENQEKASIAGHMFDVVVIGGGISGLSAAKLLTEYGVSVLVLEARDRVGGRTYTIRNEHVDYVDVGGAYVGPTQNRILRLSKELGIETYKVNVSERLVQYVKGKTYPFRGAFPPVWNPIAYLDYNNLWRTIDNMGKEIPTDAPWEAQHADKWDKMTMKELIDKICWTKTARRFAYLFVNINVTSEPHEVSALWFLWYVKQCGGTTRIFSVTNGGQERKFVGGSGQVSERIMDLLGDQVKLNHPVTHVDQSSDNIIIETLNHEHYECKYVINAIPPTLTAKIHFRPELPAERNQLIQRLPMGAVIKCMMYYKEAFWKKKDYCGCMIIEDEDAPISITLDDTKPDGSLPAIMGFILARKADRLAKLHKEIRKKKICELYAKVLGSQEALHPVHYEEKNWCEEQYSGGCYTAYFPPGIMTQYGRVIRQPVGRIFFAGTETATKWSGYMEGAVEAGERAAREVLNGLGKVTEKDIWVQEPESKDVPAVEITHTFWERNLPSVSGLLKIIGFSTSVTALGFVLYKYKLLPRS

[3] = test system: Mus musculus; test: Ex vivo inhibition of MAOB in ip dosed Swiss mouse brain homogenates measured after 30 mins using benzylamine as substrate by amplex red reagent-based horseradish peroxidase-coupled fluorescence assay; assay type: functional
[4] = test system: Mus musculus; test: Reversal of haloperidol-induced catalepsy in Swiss mouse at 0.3 mg/kg, ip pretreated for 15 mins followed by haloperidol challenge and measured up to 90 mins; assay type: functional, organism-based
[5] = Photoisomerization of the compound in D2O incubated for 7 days under sunlight by NMR analysis
[6] = Solubility of the compound in pH 7.4 sodium phosphate buffer at >100 uM; assay type: physicochemical
[7] = test system: SH-SY5Y; test: Cytotoxicity against human SH-SY5Y cells assessed as reduction in cell viability at 5 to 10 uM measured after 24 hrs by MTS assay; assay type: cell-based
Procedure, shortened: (§1)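 SH-SY5Y human neuroblastoma cells grown in Advanced DMEM with 10% FBS at 37 °C, 5% CO2, and switched to serum-depleted medium before treatment. Compounds (20 mM DMSO stocks) were applied at 5, 10 or 50 μM for 24 h. Viability read by MTS assay.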

[8] = test system: SH-SY5Y; test: Neuroprotective activity against 6-OHDA-induced toxicity in human SH-SY5Y cells assessed as LDH release at 5 uM pretreated for 30 mins followed by 6-OHDA challenge and measured after 24 hrs by cytotox-onetm homogeneous membrane integrity assay (reference value: 135%); assay type: functional
[9] = Cytotoxicity against human SH-SY5Y cells assessed as cell viability at 50 uM measured after 24 hrs by MTS assay relative to control; assay type: cell-based; conditions: read-out: Activity; procedure, shortened: as §1
[10] = test system: SH-SY5Y; test: Neuroprotective activity against 6-OHDA-induced toxicity in human SH-SY5Y cells assessed as reduction in propidium iodide positive cells at 5 uM pretreated for 30 mins followed by 6-OHDA challenge and measured after 24 hrs by propidium iodide staining-based flow cytometric analysis relative to 6-OHDA; assay type: functional
Procedure, shortened: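 SH-SY5Y cells were grown in Advanced DMEM with 10% FBS at 37 °C, 5% CO2 to 80% confluence, then switched to serum-depleted medium. Compound (5 μM, from a 20 mM DMSO stock) was added 30 min before 6-OHDA (100 μM). After 24 h, PI staining was read by flow cytometry. Runs were n ≥ 2, each in duplicate, with one-way ANOVA and Bonferroni.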

[11] = test system: Mus musculus; test: Antianxiety activity in Swiss mouse assessed as increase in time spent in open arm entries at 1 mg/kg, ip measured after 30 mins and monitored for 5 mins by elevated plus maze test relative to control; assay type: functional
[12] = test system: Mus musculus; test: Antianxiety activity in Swiss mouse assessed as increase in open arm entries at 1 mg/kg, ip measured after 30 mins and monitored for 5 mins by elevated plus maze test relative to control; assay type: functional
[13] = target: T1, Amine oxidase [flavin-containing] A; test: Irreversible inhibition of recombinant human MAOA expressed in Pichia pastoris at 100 uM measured immediately by UV-vis spectrophotometric analysis relative to control
[14] = test system: Mus musculus; test: Antidepressant-like activity in Swiss mouse assessed as reduction in immobility time at 30 mg/kg, ip administered as single dose for 30 mins prior to testing measured for last 4 mins of 6 mins test by tail suspension test; assay type: functional, organism-based
[15] = test system: Mus musculus; test: Antidepressant-like activity in Swiss mouse assessed as reduction in immobility time at 3 to 10 mg/kg, ip administered as single dose for 30 mins prior to testing measured for last 4 mins of 6 mins test by tail suspension test; assay type: functional, organism-based

## COCCc1ccc(OCC(O)CNC(C)C)cc1 (stereo not given) [METOPROLOL]
[1]
  Papp A→B at 20 min, 50 µM: 14 ×10⁻⁶ cm/s

## C#CCN1CCC(/C=C\c2ccc(C(N)=O)cc2)CC1
[2]
  activity at 100 µM: 89.5%

## C#CCN1CCCC(CCc2cc(F)c(F)cc2F)C1 (racemic)
[2]
  activity at 100 µM: 86%

## C#CCN1CCC(CCc2ccc(OC)cc2)CC1
[2]
  activity at 100 µM: 62.2%

## C#CCN1CCC(CCc2ccc(C(F)(F)F)cc2)CC1 [listing 1 of 2 here]
[3]
  inhibition: Dose-dependent effect
[4]
  Activity: inactive
[5]
  Drug metabolism: Metabolite not detected

## C#CCN1CCC(/C=C/c2ccc(OC)cc2)CC1
[2]
  activity at 100 µM: 56.1%

## C#CCN1CCC(/C=C/c2ccc(S(C)(=O)=O)cc2)CC1
[2]
  activity at 100 µM: 68.7%

## C#CCN1CCC(/C=C\c2ccc(Cl)cc2)CC1
[6]
  solubility: Insoluble

## C#CCN1CCC(CCc2ccc(C(F)(F)F)cc2)CC1 [listing 2 of 2 here]
[2]
  activity at 100 µM: 62.3%

## C#CCN1CCC(/C=C\c2ccc(C(F)(F)F)cc2)CC1
[2]
  activity at 100 µM: 80.1%

## C#CCN1CCCC(/C=C/c2cc(F)c(F)cc2F)C1 (racemic)
[2]
  activity at 100 µM: 102%

## C#CCN1CCC(CCc2ccc(F)cc2)CC1
[2]
  activity at 100 µM: 76.9%

## C#CCN1CCC(/C=C/c2ccc(F)cc2)CC1.Cl
[7]
  Activity: Non-Toxic
[8]
  Activity: 76%
[9]
  viability at 24 h, 50 µM: > 80%

## C#CCN1CCC(CCc2ccccc2)CC1
[6]
  solubility: Insoluble

## C#CCN1CCC(CCc2cccc(C(F)(F)F)c2)CC1
[2]
  activity at 100 µM: 71.6%

## C#CCN1CCC(CCc2ccc(C(C)C)cc2)CC1
[6]
  solubility: Insoluble

## C#CCN1CCC(/C=C/c2ccc(Br)cc2)CC1
[2]
  activity at 100 µM: 54.5%

## C#CCN1CCC(CCc2cc(F)c(F)cc2F)CC1
[2]
  activity at 100 µM: 65.6%

## C#CCN1CCC(CCc2ccc(Cl)cc2)CC1
[2]
  activity at 100 µM: 67.7%

## C#CCN1CCC(/C=C/c2ccc(C#N)cc2)CC1
[6]
  solubility: Insoluble

## C#CCN1CCC(/C=C/c2ccc(C(N)=O)cc2)CC1
[2]
  activity at 100 µM: 64.8%

## C#CCN1CCCC(CCc2ccc(F)cc2)C1 (racemic)
[2]
  activity at 100 µM: 93.1%

## C#CCN1CCC(CCc2ccc(O)cc2)CC1
[2]
  activity at 100 µM: 67.7%

## C#CCN1CCC(CCc2ccc(C)cc2)CC1
[2]
  activity at 100 µM: 68.1%

## C#CCN1CCC(/C=C/c2ccc(C(C)C)cc2)CC1
[6]
  solubility: Insoluble

## C#CCN1CCC(CCc2ccc(C(C)C)cc2)CC1.Cl
[7]
  Activity: Non-Toxic
[8]
  Activity: 82%
[9]
  viability at 24 h, 50 µM: > 80%
[10]
  fold change (FC): 0.68

## C#CCN1CCC(/C=C\c2ccc(S(C)(=O)=O)cc2)CC1
[2]
  activity at 100 µM: 70.6%

## CN1C(=O)CN=C(c2ccccc2)c2cc(Cl)ccc21 [DIAZEPAM]
[11]
  fold change (FC): 2.4
[12]
  fold change (FC): 2.1

## C#CCN1CCC(/C=C/c2ccc(C)cc2)CC1
[2]
  activity at 100 µM: 57.3%

## C#CCN1CCC(/C=C\c2ccc(C)cc2)CC1
[2]
  activity at 100 µM: 62.2%

## C#CCN1CCC(/C=C/c2ccc(C(F)(F)F)cc2)CC1 [listing 1 of 2 here]
[2]
  activity at 100 µM: 64.9%

## C#CCN1CCCC(/C=C/c2ccc(F)cc2)C1 (racemic)
[2]
  activity at 100 µM: 91%

## C#CCN(C)CCCOc1ccc(Cl)cc1Cl [CLORGILINE]
[13]
  inhibition at 100 µM: 100%

## C#CCN1CCC(CCc2ccc(C(N)=O)cc2)CC1
[2]
  activity at 100 µM: 75.1%

## C#CCN1CCC(CCc2ccc(C#N)cc2)CC1.Cl
[7]
  Activity: Non-Toxic
[8]
  Activity: 82%
[9]
  viability at 24 h, 50 µM: > 80%

## CN(C)CCCN1c2ccccc2CCc2ccccc21
[14]
  Activity: Active

## C#CCN1CCC(/C=C/c2ccc(C(F)(F)F)cc2)CC1 [listing 2 of 2 here]
[5]
  Drug metabolism: Metabolite not detected

## C#CCN1CCC(/C=C\c2ccccc2)CC1.Cl
[15]
  Activity: inactive
[7]
  Activity: Non-Toxic
[9]
  viability at 24 h, 50 µM: > 80%
